From ChEMBL document CHEMBL1157586 (Bioorg Med Chem, 2010)
Active and inactive are the calls of the source. The rule behind the calls is not given here.

Experiments:
[1] = molecular target: T1, Cyclin-dependent kinase (Homo sapiens) (UniProt P06493+P11802+P24941+Q00535+Q00534+P50613+Q00526+Q00536+Q07002+P49336+Q00537+P21127+Q96Q40+Q9BWU1+O94921+P50750+Q15131+Q14004+Q8IZL9+Q9NYV4); experiment: Inhibition of CDK in human A2780 cells assessed as reduction of hyperphosphorylated form of retinoblastoma protein at 3 uM by immunohistochemistry; assay type: cell-based
A2780 [2] = experiment: Cell cycle arrest in human A2780 cells assessed as accumulation at S phase at 1 uM after 24 hrs by FACS analysis; assay type: functional
How it was run: (§1)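 A2780 cells (ECACC) seeded at 25000 cells/cm² in RPMI 1640, pH 7.4, with 10% FBS, 2 mM L-glutamine and penicillin–streptomycin, at 37 °C in 5% CO₂. After 24 h, treated for 24 h at 1 and 3 µM. Floating and trypsinised adherent cells pooled, PBS-washed, and DNA content analysed by flow cytometry.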

DU-145 = experiment: Antiproliferative activity against human DU145 cells after 72 hrs by SRB assay; assay type: functional, cell-based; conditions: DU-145, 72 h
[3] = molecular target: T1, Cyclin-dependent kinase (Homo sapiens); experiment: Inhibition of CDK in human A2780 cells assessed as accumulation of hypophosphorylated form of retinoblastoma protein at 1 uM by immunohistochemistry; assay type: cell-based
[4] = Inhibition of PDGFR by scintillation proximity assay
MCF7 = experiment: Antiproliferative activity against human MCF7 cells after 72 hrs by SRB assay; assay type: functional, cell-based; conditions: MCF7, 72 h
A2780 [5] = experiment: Cell cycle arrest in human A2780 cells assessed as accumulation at G2/M phase at 1 uM after 24 hrs by FACS analysis; assay type: functional; how it was run: as §1
A2780 [6] = experiment: Antitumor activity against human A2780 cells xenografted in BALB/c nu/nu mouse assessed as inhibition of tumor growth at 30 mg/kg, iv QD for 10 consecutive days measured every 3 days post last dose; assay type: functional
How it was run: (§2)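 Human tumor xenografts (A2780 ovarian, HCT-116 colon, BX-PC3 pancreatic) in mice. Compound dissolved in 5% dextrose and given iv once daily for 10 consecutive days; A2780 curves show dosing from day 8. Doses were 10, 20 and 30 mg/kg for A2780, and 10 and 20 mg/kg for HCT-116 and BX-PC3. Controls received vehicle. Tumor growth inhibition taken at end of treatment; body weight tracked.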

PC-3 = experiment: Antiproliferative activity against human PC3 cells after 72 hrs by SRB assay; assay type: functional, cell-based; conditions: PC-3, 72 h
A-375 = experiment: Antiproliferative activity against human A375 cells after 72 hrs by SRB assay; assay type: functional, cell-based; conditions: A-375, 72 h
BXPC-3 [7] = experiment: Antitumor activity against human BxPC3 cells xenografted in BALB/c nu/nu mouse assessed as inhibition of tumor growth at 20 mg/kg, iv QD for 10 consecutive days measured every 3 days post last dose; assay type: functional; how it was run: as §2
A2780 [8] = experiment: Cell cycle arrest in human A2780 cells assessed as accumulation at sub-G1 phase at 3 uM after 24 hrs by FACS analysis; assay type: functional; how it was run: as §1
A2780 [9] = experiment: Cell cycle arrest in human A2780 cells assessed as accumulation at G2/M phase at 3 uM after 24 hrs by FACS analysis; assay type: functional; how it was run: as §1
A2780 [10] = experiment: Inhibition of cellular DNA synthesis in human A2780 cells assessed as BrdU incorporation into nuclear DNA at 1 uM after 24 hrs by Hoechst 33342 staining-based microscopic analysis; assay type: functional; set-up: scale not given: the % may be the effect or the level left
How it was run: (§3)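 A2780 human ovarian adenocarcinoma cells were seeded at 25000 cells/cm² in RPMI 1640 pH 7.4 with 10% FBS, 2 mM L-glutamine and penicillin–streptomycin. They were kept at 37 °C in 5% CO₂. After 24 h they were exposed to compound for 24 h. Floating and adherent cells were harvested with trypsin/EDTA, washed in PBS, and split for flow cytometry, immunoblot and BrdU incorporation.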

HCT-116 [11] = experiment: Antitumor activity against human HCT116 cells xenografted in iv dosed BALB/c nu/nu mouse assessed as inhibition of tumor growth administered QD for 10 consecutive days measured every 3 days post last dose; assay type: functional, organism-based; how it was run: as §2
Mus musculus = experiment: Inhibition of CDK in human A2780 cells xenografted in iv dosed BALB/c nu/nu mouse assessed as reduction of hyperphosphorylated form of retinoblastoma protein at 30 mg/kg, iv for 5 days by immunohistochemistry; assay type: functional, organism-based; set-up: dose 30 mg/kg
How it was run: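 Mice bearing A2780 xenografts given 30 mg/kg iv for 5 days; vehicle controls. Tumors analysed by immunohistochemistry for BrdU and phospho-pRb positive cells. For BrdU, sections were denatured and pretreated with 4 N HCl and proteinase K, then stained with the Dako ARK kit and counterstained with hematoxylin. Automated quantitative image analysis done by two observers.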

A2780 [12] = experiment: Antitumor activity against human A2780 cells xenografted in iv dosed BALB/c nu/nu mouse assessed as inhibition of tumor growth administered QD for 10 consecutive days measured every 3 days post last dose; assay type: functional, organism-based; how it was run: as §2
[13] = molecular target: T1, Cyclin-dependent kinase (Homo sapiens); experiment: Inhibition of CDK in human A2780 cells assessed as accumulation of hypophosphorylated form of retinoblastoma protein at 3 uM by immunohistochemistry; assay type: cell-based
[14] = Inhibition of STK2 by scintillation proximity assay
A2780 [15] = experiment: Cell cycle arrest in human A2780 cells assessed as accumulation at S phase at 3 uM after 24 hrs by FACS analysis; assay type: functional; how it was run: as §1
HCT-116 [16] = experiment: Antiproliferative activity against human HCT116 cells after 72 hrs by SRB assay; assay type: functional, cell-based; conditions: HCT-116, 72 h
A2780 [17] = experiment: Cell cycle arrest in human A2780 cells assessed as accumulation at G0/G1 phase at 1 uM after 24 hrs by FACS analysis; assay type: functional; how it was run: as §1
A2780 [18] = experiment: Inhibition of cellular DNA synthesis in human A2780 cells assessed as BrdU incorporation into nuclear DNA at 3 uM after 24 hrs by Hoechst 33342 staining-based microscopic analysis; assay type: functional; set-up: scale not given: the % may be the effect or the level left; how it was run: as §3
HCT-116 [19] = experiment: Antitumor activity against human HCT116 cells xenografted in BALB/c nu/nu mouse assessed as inhibition of tumor growth at 20 mg/kg, iv QD for 10 consecutive days measured every 3 days post last dose; assay type: functional; conditions: HCT-116, read-out: INH; how it was run: as §2
[20] = Antiproliferative activity against human C-433 cells after 72 hrs by SRB assay; assay type: functional, cell-based; conditions: C-433, 72 h
A2780 [21] = experiment: Antiproliferative activity against human A2780 cells after 72 hrs by CellTiter-Glo luminescence assay; conditions: A2780, 72 h
A2780 [22] = experiment: Antitumor activity against human A2780 cells xenografted in iv dosed BALB/c nu/nu mouse assessed as reduction of BrdU incorporation into cellular DNA at 30 mg/kg, iv for 5 days by immunohistochemistry
BXPC-3 [23] = experiment: Antiproliferative activity against human BxPC3 cells after 72 hrs by SRB assay; assay type: functional, cell-based; conditions: BXPC-3, 72 h
[24] = Inhibition of CK2 by scintillation proximity assay
COLO 205 = experiment: Antiproliferative activity against human COLO205 cells after 72 hrs by SRB assay; assay type: functional, cell-based; conditions: COLO 205, 72 h
A2780 [25] = experiment: Cell cycle arrest in human A2780 cells assessed as accumulation at G0/G1 phase at 3 uM after 24 hrs by FACS analysis; assay type: functional; how it was run: as §1
[26] = Inhibition of SULU1 by scintillation proximity assay
[27] = Inhibition of NIM by scintillation proximity assay
[28] = molecular target: T1, Cyclin-dependent kinase (Homo sapiens); experiment: Inhibition of CDK in human A2780 cells assessed as reduction of hyperphosphorylated form of retinoblastoma protein at 1 uM by immunohistochemistry; assay type: cell-based

Activity [1]: Active
IC50 (DU-145): 303 nM
Activity [3]: Active
IC50 [4]: > 10000 nM
IC50 (MCF7): 1280 nM
IC50 (PC-3): 601 nM
IC50 (A-375): 396 nM
Activity [13]: Active
IC50 [14]: > 10000 nM
IC50 (HCT-116 [16]): 163 nM
IC50 (A2780 [21]): 90 nM
IC50 (BXPC-3 [23]): 3440 nM
IC50 [24]: > 10000 nM
IC50 (COLO 205): 188 nM
IC50 [26]: > 10000 nM
IC50 [27]: > 10000 nM
Activity [28]: Active
SMILES: CC(C)CC(=O)Nc1n[nH]c2c1CN(C(=O)C1CCN(C)CC1)C2(C)C [PHA-793887]
Activity (A2780 [2]): -76%
Activity (A2780 [5]): 62%
inhibition in vivo at 30 mg/kg (A2780 [6]): 76%
inhibition in vivo at 20 mg/kg (BXPC-3 [7]): 84%
Activity (A2780 [8]): 26.2%
Activity (A2780 [9]): 263%
Activity (A2780 [10]): -85%
Activity (HCT-116 [11]): Dose-dependent effect
Activity (Mus musculus): Active
Activity (A2780 [12]): Dose-dependent effect
Activity (A2780 [15]): -48%
Activity (A2780 [17]): 25%
Activity (A2780 [18]): -100%
inhibition in vivo at 20 mg/kg (HCT-116 [19]): 81%
IC50 [20]: 285 nM
Activity (A2780 [22]): Active
Activity (A2780 [25]): -11%
